# Most compounds without a hit are left out; they make up all but 2.5% or so of the library.
# FLuc act counter = firefly luciferase counter-screen for stimulation assays; P08659; AID 1027; 200,000 tested, under 10 active; ATPlite luciferase biochemical, luminescence, 10 min; 0 = ATP-free wells, 1 = DMSO control; activation factor at 10 µM;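 active = luciferase activation factor, scaled between plate controls, of at least 2 with compound at 10 µM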
#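 Assay system: Luciferase/luciferin reagent mix; Medium: PBS as buffer for the ATP substrate; Dosing: test compounds dosed from 2 mM stocks in 100% DMSO; Times: 10 min, room temperature; Signal: luminescence from luciferase reaction; Read-out: luciferase activation; Controls: No-ATP low control, compound-free enzyme-plus-ATP high control.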
# PMI act satM6P = activators of human phosphomannose isomerase at near-saturating mannose 6-phosphate | P34949 | 0.34% of 190,000 active | AID 1216 | coupled PMI enzyme assay, resazurin fluorescence, 20 min; hits give high values; 1 = untreated enzyme, 0 = substrate-free blank | activation factor at 20 µM;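 active = activation factor of 2 or more at 20 µM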
# Target sequence (P34949 whole entry, looked up): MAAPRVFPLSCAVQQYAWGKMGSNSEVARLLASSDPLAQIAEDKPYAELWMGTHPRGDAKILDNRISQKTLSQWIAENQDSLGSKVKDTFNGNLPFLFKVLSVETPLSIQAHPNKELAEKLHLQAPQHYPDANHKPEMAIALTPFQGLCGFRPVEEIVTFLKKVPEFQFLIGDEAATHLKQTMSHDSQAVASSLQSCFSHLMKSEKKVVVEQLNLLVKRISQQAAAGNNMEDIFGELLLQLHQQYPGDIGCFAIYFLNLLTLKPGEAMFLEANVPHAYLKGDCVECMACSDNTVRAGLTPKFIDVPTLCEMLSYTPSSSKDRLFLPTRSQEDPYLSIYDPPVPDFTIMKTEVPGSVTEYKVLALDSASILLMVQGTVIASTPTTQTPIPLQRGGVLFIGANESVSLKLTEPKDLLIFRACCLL
#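 assay system = human phosphomannose isomerase with PGI, G6PDH, diaphorase coupling enzymes | quantity = 15 ng/mL PMI | incubation = enzyme reaction with compound 20 min at room temperature | medium = HEPES pH 7.4 buffer with MgCl2 and Tween-20 | compound dosing = one concentration, 20 µM, in 1% DMSO | measured by = Diaphorase-driven resazurin-to-resorufin fluorescence, excitation 544, emission 590 nm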
# Diaphorase inh = counter-screen for diaphorase-based assays: diaphorase inhibitors and chemical oxidizers; inhibition, % at 20 µM; 0.69% of 190,000 active; diaphorase resazurin-to-resorufin fluorescence, NADH, 16 min; bacterial (C. kluyveri) enzyme, not human;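 active = primary screen inhibition at 20 µM above a set limit, cut at about 50% in these data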
#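 System: Diaphorase enzyme from Clostridium kluyveri | Amount: Enzyme working solution with 0.14 U/mL diaphorase | Benchmarks: No-NADH positive control and DMSO neutral control | Signal: Fluorescence of resorufin formed from resazurin, Ex 544/Em 590 nm | Schedule: 16-min room-temperature incubation before reading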
# PMI act = activators of human phosphomannose isomerase; P34949; purified human PMI, coupled resazurin fluorescence, 20 min; hits give high values; 1 = vehicle control, 0 substrate-free wells; activation factor at 20 µM; 0.005% of 190,000 active; AID 1214;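 active = activation factor of 2 or more at 20 µM, relative to plate controls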
# FLuc inhib CS = Photinus pyralis luciferase inhibition counter-screen; ATPLite firefly luciferase biochemical luminescence, 10 min; AID 1006; inhibition, % at 10 µM; 1.5% of 200,000 active; P08659;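 active = inhibition above about 50% when tested at 10 µM, limit read from the data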
# Diaph act CS = activates diaphorase or chemically reduces, flagging diaphorase assay artifacts; Diaphorase/resazurin coupled assay, resorufin fluorescence, 16 min; hits give high values; 1 = vehicle wells, 0 = NADH-free wells; activation factor at 20 µM; 0.005% of 190,000 active;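 active = diaphorase activity raised at least twofold by the compound at 20 µM; inactive = activation factor below 2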
#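 System – purified diaphorase enzyme from Clostridium kluyveri · Input – enzyme 0.07 U/mL final · Also added – final NADH 0.114 mM, resazurin 0.1 mM · Measured by – fluorescence of resorufin, 544 nm excitation, 590 nm emission · Timing – 16 min enzyme reaction, ambient temperature · Measure – resorufin increase flagging diaphorase activators or reducers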
# Hits are given with their value; i = inactive.
SMILES,FLuc act counter,PMI act satM6P,Diaphorase inh,PMI act,FLuc inhib CS,Diaph act CS
CCO[C@@H]1OC(C(=O)Nc2ccccc2)=C[C@H](c2ccccc2)[C@H]1CCCO,i,i,i,i,i,i
O=C1Nc2cc(S(=O)(=O)N3CCCC3)ccc2N2CCCC12 (configuration not stated),i,2,i,i,i,i
Cc1nnc(SCc2ccc(CSc3nnc(C)c(=O)[nH]3)cc2)[nH]c1=O,i,i,i,i,i,i
COc1ccccc1CCc1nnc(CCC(=O)NCC[C@@H]2C[C@@H]3C=C[C@H]2C3)o1,i,i,i,i,i,i
Cc1cc([N+](=O)[O-])nn1CC(=O)NNC(=S)Nc1ccc([N+](=O)[O-])cc1,i,i,61.6,i,i,i
O=C(OCc1ccc(COC(=O)c2cccnc2Cl)cc1)c1cccnc1Cl,i,i,i,i,i,i
COc1ccc2cc(C(C)c3nc4ccccc4c(=O)n3N)ccc2c1 (configuration not stated),i,i,i,i,i,i
CCCCC(=O)Nc1cc2nn(-c3ccc(OC)cc3)nc2cc1C,i,i,i,i,i,i
COc1ccc2nc(SCCOC(=O)Nc3ccc(Cl)cc3)nc(C)c2c1,i,i,i,i,i,i
O=C(NCc1cccs1)c1ccc([N+](=O)[O-])cc1Cl,i,i,i,i,i,i
CCC(C)N1CC23C=CC(O2)C(C(=O)OCc2ccccc2)C3C1=O (configuration not stated),i,i,i,i,i,i
COc1ccc(C(=O)O/N=C(/c2ccccc2)c2ccncc2)cc1,i,i,i,i,i,i
CC(C)c1ccc(NC(=O)c2csnn2)cc1,i,i,i,i,68,i
N/C(=N\OC(=O)CCC1CCCC1)c1ccccc1,i,i,i,i,88,i
Cc1ccc(-c2cc(-c3ccccc3)no2)c(O)c1,i,i,i,i,87.0,i
CSc1nncc(/C(C)=N\Nc2ccccc2C)n1,i,2.2,i,i,i,i
O=C1c2cccc3cccc(c23)C(=O)N1OS(=O)(=O)c1ccc(Br)cc1,i,i,i,i,i,i
O=C(CN1CCN(CC(=O)c2ccc(F)cc2)CC1)Nc1ccccc1Cl,i,2.2,i,i,i,i
C=CCNc1oc(-c2cccs2)nc1S(=O)(=O)c1ccccc1,i,i,i,i,i,i
Cc1ccc(/C=C/C(=O)Nc2ccccc2C(N)=O)cc1,i,i,i,i,93,i
CCCCOc1cccc(C(=O)NC(=S)Nc2ccc(Cl)c(C(=O)O)c2)c1,i,i,61.8,i,i,i
Cc1ccc(N)c2c1OCCC2=O,i,i,57.2,i,i,i
Cc1ccc(NC(=O)c2c(C)noc2C)cc1,i,i,i,i,i,i
CC(C)c1ccc(/C=N/N2CCCCC2)cc1,i,i,i,i,66,i
O=C(Nc1ccc2c(c1)OCCO2)c1ccc(Br)s1,i,i,i,i,86,i
SMILES,FLuc act counter,PMI act satM6P,Diaphorase inh,PMI act,FLuc inhib CS,Diaph act CS
O=C(COc1ccccc1O)N1CCN(C(=O)c2ccco2)CC1,i,i,i,i,i,i
O=C(c1ccc(Cl)cc1)C1CCN(C(=O)C2CC2)CC1,i,i,i,i,i,i
Cc1ccc(N2C(=O)C3C(C2=O)C(C(=O)c2ccc(Cl)cc2)N2CCCC32)cc1 (configuration not stated),i,2,i,i,i,i
C=CCSc1nnc(-c2cccnc2)o1,i,i,i,i,i,i
S=C(Nc1ccc(N2CCOCC2)cc1)Nc1ccc2nc(-c3ccco3)c(-c3ccco3)nc2c1,i,i,64,i,i,i
NNC(=O)CNc1ccccc1Cl,i,i,54,i,i,i
Cn1c2c(c(=O)n(C)c1=O)C1(C(=O)Nc3ccccc31)C(C#N)=C(N)O2 (configuration not stated),i,i,i,i,i,i
COc1ccc(OC)c(NC(=O)C2CC(C)=C(C)CC2C(=O)O)c1 (configuration not stated),i,i,i,i,i,i
O=C(O)CC(c1ccccc1)n1cccc1 (configuration not stated),i,2,i,i,i,i
Cc1ccc(C)[n+](CC(=O)c2ccc(-c3ccccc3)cc2)c1,i,i,i,i,i,i
O=C(COC(=O)c1cccc(S(=O)(=O)NCc2ccccc2)c1)c1ccc2c(c1)OCCO2,i,i,i,i,54,i
C/C(=N\NC(=O)CNc1cccc(C(F)(F)F)c1)c1ccc(Br)cc1,i,i,i,i,i,i
CS(=O)(=O)c1ccc2nc(NC(=O)c3cc4ccccc4o3)sc2c1,i,i,i,i,i,i
CCN(CC)c1ccc(/C=C2\C(=O)c3ccc(C(=O)O)cc3C2=O)cc1,i,i,i,i,92,i
C/C(=N\NC(=O)c1cccc(N/N=C(\C)c2ccncc2)c1)c1ccncc1,i,2.5,i,i,i,i
COc1ccc(-c2cn3c4c(sc3n2)CCCC4)cc1,i,i,i,i,91,i
Cc1ccc(N2C(S)=C(C#N)C(=O)NC2c2cccs2)cc1 (configuration not stated),i,i,i,i,i,i
CCOC(=O)C(NS(=O)(=O)c1ccccc1)(C(F)(F)F)P(=O)(OCC(C)C)OCC(C)C (configuration not stated),i,2,i,i,i,i
CCOCc1nnc(NC(=O)c2cc(OC)c(OC)cc2[N+](=O)[O-])s1,i,i,i,i,i,i
C#CC(CC)(CC)NC(=O)Nc1ccccc1C(=O)OC,i,i,i,i,i,i
Cc1nc2c(C(=O)NCCc3ccccc3)c[nH]n2c(=O)c1Cl,i,i,79.2,i,i,i
COc1ccc(OC)c(/C=N/c2c(-c3ccc(O)c(OC)c3)nc3ccccn23)c1,i,i,i,i,i,i
O=C(Nc1ccc2nc(-c3ccco3)c(-c3ccco3)nc2c1)N1CCN(c2ccccn2)CC1,i,i,70,i,i,i
O=C(O)c1cc(-c2ccc(/C=C3/SC(=S)N(Cc4ccccc4)C3=O)o2)ccc1Cl,i,i,52,i,i,i
Cc1cccc2sc(NNC(=O)c3cc(-c4cccs4)nc4ccccc34)nc12,i,i,i,i,i,i
SMILES,FLuc act counter,PMI act satM6P,Diaphorase inh,PMI act,FLuc inhib CS,Diaph act CS
C=CCSc1nnc(-c2ccc(Cl)cc2Cl)o1,i,i,i,i,59.3,i
N#Cc1c(NC(=O)c2ccccc2)sc2c1CCC2,i,i,i,i,i,i
CCOc1ncccc1C(=O)N=C1SCCN1C(=O)c1cccnc1OCC,i,i,i,i,i,i
O=C(O)c1ccc(Nc2nc(-c3cc4ccccc4oc3=O)cs2)cc1O,i,i,88,i,i,i
CCn1c(/C=C/c2ccccc2)nc2ccccc2c1=O,i,i,i,i,i,i
COc1ccc2nc(N=Nc3ccc(N(C)C)cc3)sc2c1,i,i,i,i,95,i

# Bioassay records (PubChem)
